Activity calls are given as the source filed them. The calls are words filed in the database; no cut-off is given here.
Columns and labels:
[1] = target: T1, Adrenergic receptor beta (Homo sapiens, UniProt P08588+P07550+P13945); test: In Vitro inhibition of the beta adrenergic receptor in guinea pig atria; type: tissue-based, Cavia porcellus; conditions: target entry is the homologue from another species
[2] = Time in which 1/2 of the initial amount disappeared in human blood.; type: ADME, organism-based
Method in brief: (§1)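 1 mL of solution containing 50 µg of compound was added to 1 mL of dog or human whole blood, or to 1 mL of 33% (w/v) canine liver homogenate. They were assayed by HPLC on a phenyl column with 60% acetonitrile/40% 0.05 M sodium phosphate (pH 6.6) and UV detection. Half-life was read graphically from concentration versus time.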

[3] = T1/2 in canine blood; type: ADME, […], Canis lupus familiaris; conditions: dog; method in brief: as §1
[4] = Selectivity determined by expression 10[pA2(atria) - pA2 (trachea)] in guinea pig; type: functional, Cavia porcellus
[5] = target: T1, Adrenergic receptor beta; test: In vitro blocking of beta adrenergic receptor in guinea pig trachea; type: tissue-based, Cavia porcellus; conditions: target entry is the homologue from another species
[6] = t1/2 in canine liver; type: ADME, Canis lupus familiaris; conditions: dog
[7] = organism: Canis familiaris; test: Time taken for 80% recovery at a dose of 18 microg (3-h infusion period); type: functional, organism-based; conditions: Canis lupus familiaris
[8] = Stability at pH 7.4 and 37 degree Celsius (after 18 h); type: physicochemical; conditions: buffer
Method in brief: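 Chemical stability was tested in pH 7.4 buffer at 37 °C. The percentage of parent compound remaining after 18 h of incubation was recorded.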

[9] = organism: Canis familiaris; test: Percent inhibition of isoproterenol induced tachycardia at a dose of 7 microg (3-h infusion period); type: functional, Canis lupus familiaris
[10] = organism: Canis familiaris; test: Time taken for 80% recovery at a dose of 7 microg (3-h infusion period); type: functional, organism-based; conditions: Canis lupus familiaris
Method in brief: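 After the infusion ended, the time to 80% recovery of the blockade was recorded as duration of action. The listed dose is the average amount infused per minute over the 3-h period, in µg/(kg min).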

[11] = organism: Canis familiaris; test: Time taken for 80% recovery at a dose of 50 microg (3-h infusion period); type: functional, organism-based; conditions: Canis lupus familiaris
[12] = organism: Canis familiaris; test: Time taken for 80% recovery at a dose of 121 microg (3-h infusion period) / 88 kg min (40-min infusion model); type: functional, organism-based; conditions: Canis lupus familiaris
[13] = organism: Canis familiaris; test: Time taken for 80% recovery at a dose of 25 microg (3-h infusion period); type: functional, organism-based; conditions: Canis lupus familiaris
[14] = organism: Canis familiaris; test: Time taken for 80% recovery at a dose of 226 microg (3-h infusion period); type: functional, organism-based; conditions: Canis lupus familiaris

SMILES | pA2 [1] | Selectivity [4] | pA2 [5] | also measured
CC(C)(C)NCC(O)COC(=O)CCCc1ccccc1 (stereo unspecified) | 5.3 |  |  | 
CC(C)(C)NCC(O)COC(=O)Cc1ccccc1 (stereo unspecified) | 5.6 |  |  | half-life [2]: 6.3 min; half-life [3]: 16 min
CC(=O)Nc1ccc(C(=O)OCC(O)CNC(C)C)cc1 (stereo unspecified) | 5.8 | 4 | 5.2 | 
CCCOc1ccc(C(=O)OCC(O)CNC(C)(C)C)cc1 (stereo unspecified) | 5.4 |  |  | 
CNC(=O)NCC(C)(C)NCC(O)COC(=O)c1ccccc1F (stereo unspecified) | 6.5 | -39 | 8.1 | half-life [6]: 5 min; half-life [3]: 12 min
COc1ccc(CCNCC(O)COC(=O)c2ccc(C)cc2)cc1OC (stereo unspecified) | 6.6 | 4 | 6 | 
CC(C)(C)NCC(O)COC(=O)c1ccccc1Cl (stereo unspecified) |  |  |  | Recovery time [7]: > 35 min; remaining at 18 h [8]: 98%; half-life [2]: 6 min; half-life [6]: 72 min; half-life [3]: 31 min
CC(C)(C)NCC(O)COC(=O)c1cccc([N+](=O)[O-])c1 (stereo unspecified) | 6.8 |  |  | half-life [6]: > 180 min; half-life [3]: 74 min
Cc1cccc(C(=O)OCC(O)CNC(C)(C)C)c1 (stereo unspecified) | 7 | -2 | 7.3 | 
CN(C)S(=O)(=O)NCC(C)(C)NCC(O)COC(=O)c1ccccc1F (stereo unspecified) | 7.4 | 1 | 7.5 | 
CC(C)NCC(O)COC(=O)c1ccc(OCc2ccccc2)cc1 (stereo unspecified) | < 6 |  |  | 
COc1ccc(CCNCC(O)COC(=O)c2cccc(F)c2)cc1OC (stereo unspecified) | 6.4 | 2 | 6.2 | 
CC(C)C(=O)NCCNCC(O)COC(=O)c1ccccc1F (stereo unspecified) | 6.1 |  |  | 
Cc1ccccc1OCC(O)CNC(C)C (stereo unspecified) | 8.6 | 3 | 8.2 | 
CC(C)(C)NCC(O)COC(=O)c1cccc(O)c1 (stereo unspecified) | 7.4 | -2 | 7.6 | Inhibition [9]: 56%; half-life [6]: 62 min; half-life [3]: 119 min; Recovery time [10]: 25 min
Cc1ccccc1C(=O)OCC(O)CNC(C)C (stereo unspecified) | 6.5 | -4 | 7.1 | remaining at 18 h [8]: 100%; half-life [2]: > 180 min; half-life [6]: 147 min; half-life [3]: > 180 min; Recovery time [11]: > 60 min

SMILES | pA2 [1] | Selectivity [4] | pA2 [5] | also measured
CC(C)(C)NCC(O)COC(=O)C(c1ccccc1)c1ccccc1 (stereo unspecified) | < 5.5 |  |  | half-life [2]: 120 min; half-life [3]: > 180 min
CC(C)(C)NCC(O)COC(=O)c1ccncc1 (stereo unspecified) | 5.3 |  |  | 
C=CCOc1ccccc1C(=O)OCC(O)CNC(C)C (stereo unspecified) | 6.4 | -2 | 6.2 | 
Cc1cc([N+](=O)[O-])ccc1C(=O)OCC(O)CNC(C)(C)C (stereo unspecified) | 6.6 | -5 | 7.3 | 
CC(C)NCC(O)COC(=O)c1ccc(F)cc1 (stereo unspecified) | 6.6 | -5 | 7.3 | half-life [2]: 3.5 min; half-life [6]: 3 min; half-life [3]: 4 min
CC(=O)Nc1cccc(C(=O)OCC(O)CNC(C)C)c1 (stereo unspecified) | 6.1 | -2 | 6.4 | 
COc1ccc(CCNCC(O)COC(=O)c2ccccc2)cc1OC (stereo unspecified) | 7 | 5 | 6.3 | Recovery time [12]: 29 min
CC(C)(C)NCC(O)COC(=O)C1CCCC1 (stereo unspecified) | 5.3 |  |  | 
Cc1cc(N)ccc1C(=O)OCC(O)CNC(C)(C)C (stereo unspecified) | 7.8 | -4 | 8.4 | 
CC(C)NCC(O)COC(=O)c1ccc(O)cc1 (stereo unspecified) | 6.8 | -2.5 | 7.2 | Recovery time [13]: > 45 min
CC(C)(C)NCC(O)COC(=O)c1ccc([N+](=O)[O-])cc1 (stereo unspecified) | 6.1 |  |  | half-life [2]: 5.5 min; half-life [6]: > 180 min; half-life [3]: > 180 min
COc1ccc(CCNCC(O)COC(=O)c2ccccc2C)cc1OC (stereo unspecified) | 7 | 2 | 6.8 | Recovery time [14]: > 60 min; remaining at 18 h [8]: 94%
COc1ccccc1COC(=O)C(O)CNCCc1ccc(OC)c(OC)c1 (stereo unspecified) |  |  | 5 | pA2 ([1]; Cavia porcellus): inactive
CC(C)NCC(O)COc1ccccc1 (stereo unspecified) | 8 | 4 | 7.4 | 
Cc1cccc(C(=O)OCC(O)CNC(C)C)c1 (stereo unspecified) | 6.8 | -3 | 7.3 | 

— ChEMBL document CHEMBL1122794, “[(Arylcarbonyl)oxy]propanolamines. 1. Novel beta-blockers with ultrashort duration of action” (J Med Chem, 1984)
